In ChEMBL document CHEMBL1128453, “Peptidyl alpha-ketoheterocyclic inhibitors of human neutrophil elastase. 3. In vitro and in vivo potency of a series of peptidyl alpha-ketobenzoxazoles” (J Med Chem, 1995) one finds Ki, Reduction and Lw/Bw data, which are given here for one compound.

A word on the Ki: it is a measure of affinity in units of concentration, obtained from inhibition or displacement.

A value given as a limit tells only on which side of the number the result lay.

Test [1] addresses T1, Cathepsin G (Homo sapiens, UniProt P08311).
T1 sequence (P08311 whole entry): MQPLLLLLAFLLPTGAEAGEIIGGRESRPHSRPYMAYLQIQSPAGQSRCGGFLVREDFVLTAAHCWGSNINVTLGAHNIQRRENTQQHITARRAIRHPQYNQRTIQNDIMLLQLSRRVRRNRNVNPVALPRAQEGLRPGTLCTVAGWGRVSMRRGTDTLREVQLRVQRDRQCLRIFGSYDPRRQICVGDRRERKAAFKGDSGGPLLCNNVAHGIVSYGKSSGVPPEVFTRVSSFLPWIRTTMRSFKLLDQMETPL
In words: Binding affinity towards cathepsin G.

Test [2] deals with T2, Papain (Carica papaya, UniProt P00784).
T2 sequence (P00784 whole entry): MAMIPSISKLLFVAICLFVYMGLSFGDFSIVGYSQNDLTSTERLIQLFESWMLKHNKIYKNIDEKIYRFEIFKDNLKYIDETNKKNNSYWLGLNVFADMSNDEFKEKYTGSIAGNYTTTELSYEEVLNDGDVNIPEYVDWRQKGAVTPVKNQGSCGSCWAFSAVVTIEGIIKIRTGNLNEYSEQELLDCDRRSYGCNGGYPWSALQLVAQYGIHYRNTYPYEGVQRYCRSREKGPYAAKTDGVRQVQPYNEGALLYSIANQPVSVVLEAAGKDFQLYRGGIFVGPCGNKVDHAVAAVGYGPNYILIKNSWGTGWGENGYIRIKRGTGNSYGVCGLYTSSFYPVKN
In words: Binding affinity towards papain.

In test [3] the target is T3, Neutrophil elastase (Homo sapiens, UniProt P08246).
T3 sequence (P08246 whole entry): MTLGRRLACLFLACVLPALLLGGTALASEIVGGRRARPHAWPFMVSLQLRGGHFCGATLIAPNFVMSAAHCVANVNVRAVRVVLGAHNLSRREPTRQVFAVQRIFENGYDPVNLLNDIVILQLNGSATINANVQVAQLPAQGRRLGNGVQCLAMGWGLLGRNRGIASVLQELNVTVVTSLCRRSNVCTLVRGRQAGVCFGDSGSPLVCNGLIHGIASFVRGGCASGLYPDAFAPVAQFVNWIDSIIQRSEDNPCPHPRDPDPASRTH
In words: Inhibition of human neutrophil elastase-catalyzed hydrolysis of the synthetic substrate MeO-Suc-Ala-Ala-Pro-Val-pNa.

Test [4] is described as follows: Percentage reduction in erythrocytes following elastase challenge/treatment. The format is functional. On the set-up: concentration or dose not given beside the values. Put shortly:
(§1)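 Male Syrian hamsters (90–110 g), anaesthetised with brevital sodium (30 mg/kg ip), received intratracheal HNE (400 μg in 0.01 M PBS). Test agent was given intratracheally, either admixed with the enzyme or predosed (shortest interval 6 h). Dose interval is the longest with significant lesion inhibition. At 24 h, wet lung weight/body weight and lavage red/white cells (Coulter) were measured. Results are % reduction scaled between the HNE and saline controls (p = 0.05).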

Test [5] concerns the target Serine protease 1 (Homo sapiens, UniProt P07477). Put plainly: Binding affinity towards trypsin.
Test [6] deals with Chymotrypsinogen A (Bos taurus, UniProt P00766). Put plainly: Binding affinity towards chymotrypsin.
Test [7] deals with T4, Angiotensin-converting enzyme (Rattus norvegicus, UniProt P47820).
T4 sequence (P47820 whole entry): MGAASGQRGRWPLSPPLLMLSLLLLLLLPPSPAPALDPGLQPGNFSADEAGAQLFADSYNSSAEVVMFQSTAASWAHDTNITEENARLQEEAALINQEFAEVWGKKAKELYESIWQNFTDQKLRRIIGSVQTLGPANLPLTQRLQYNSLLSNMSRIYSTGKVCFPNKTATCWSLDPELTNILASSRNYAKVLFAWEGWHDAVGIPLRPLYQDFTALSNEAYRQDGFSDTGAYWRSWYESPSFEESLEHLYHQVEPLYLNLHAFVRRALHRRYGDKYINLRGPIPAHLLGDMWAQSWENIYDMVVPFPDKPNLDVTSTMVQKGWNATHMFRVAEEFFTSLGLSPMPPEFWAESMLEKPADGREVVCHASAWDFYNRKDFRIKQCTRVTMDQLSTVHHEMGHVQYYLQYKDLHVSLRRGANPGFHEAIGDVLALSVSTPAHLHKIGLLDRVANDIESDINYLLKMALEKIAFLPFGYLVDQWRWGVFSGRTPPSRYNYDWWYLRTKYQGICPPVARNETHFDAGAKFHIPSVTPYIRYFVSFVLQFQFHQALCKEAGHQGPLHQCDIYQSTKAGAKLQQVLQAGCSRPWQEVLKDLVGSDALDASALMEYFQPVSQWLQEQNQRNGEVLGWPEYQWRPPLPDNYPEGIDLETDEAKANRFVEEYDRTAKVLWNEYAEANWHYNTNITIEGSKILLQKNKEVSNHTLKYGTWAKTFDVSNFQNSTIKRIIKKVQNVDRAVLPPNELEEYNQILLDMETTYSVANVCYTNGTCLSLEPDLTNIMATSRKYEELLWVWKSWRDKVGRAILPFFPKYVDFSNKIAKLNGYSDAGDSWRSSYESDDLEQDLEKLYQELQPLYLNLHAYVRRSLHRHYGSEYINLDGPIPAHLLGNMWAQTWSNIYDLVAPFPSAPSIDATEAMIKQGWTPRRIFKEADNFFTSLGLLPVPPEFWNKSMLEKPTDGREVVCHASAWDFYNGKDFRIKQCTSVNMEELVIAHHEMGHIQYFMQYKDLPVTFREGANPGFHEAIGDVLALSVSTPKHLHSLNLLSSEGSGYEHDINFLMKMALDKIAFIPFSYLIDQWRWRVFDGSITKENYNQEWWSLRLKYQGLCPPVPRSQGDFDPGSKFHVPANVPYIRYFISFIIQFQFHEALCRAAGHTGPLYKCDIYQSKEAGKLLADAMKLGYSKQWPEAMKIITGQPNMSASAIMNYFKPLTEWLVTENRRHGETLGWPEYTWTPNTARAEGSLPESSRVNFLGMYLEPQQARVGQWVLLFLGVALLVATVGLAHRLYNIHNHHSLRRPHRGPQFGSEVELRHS
Put plainly: Biological activity was measured against Angiotensin I converting enzyme.

Test [8] is described as follows: Percent reduction in leukocytes following elastase challenge/treatment. The class given is functional. The arrangement: concentration or dose not given beside the values. Put shortly:
as §1

For test [9], the target named is T5, Neutrophil elastase (Homo sapiens) (UniProt P08246).
T5 sequence (whole entry): T3 sequence (P08246 whole entry)
The conditions noted are these: Lung.

For test [10], the target named is Prothrombin (Homo sapiens, UniProt P00734). Put plainly: Binding affinity towards thrombin.

Serine protease 1, sequence (P07477 whole entry): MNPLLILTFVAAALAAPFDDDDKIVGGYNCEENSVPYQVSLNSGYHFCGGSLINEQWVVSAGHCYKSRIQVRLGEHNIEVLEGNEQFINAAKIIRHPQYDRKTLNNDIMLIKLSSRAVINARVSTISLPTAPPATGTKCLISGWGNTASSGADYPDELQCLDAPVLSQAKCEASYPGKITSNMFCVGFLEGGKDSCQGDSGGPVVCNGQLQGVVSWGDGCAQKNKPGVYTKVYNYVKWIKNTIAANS

Take `CC(C)[C@H](NC(=O)[C@@H]1CCCN1C(=O)[C@@H](NC(=O)c1ccc(C(=O)NS(=O)(=O)c2ccc(Cl)cc2)cc1)C(C)C)C(=O)c1nc2cc(C(N)=O)ccc2o1`: the Ki in test [1] is over 2000 µM; in test [2] it was over 200 µM; in test [3], 0.0002 µM; in test [5], over 50 µM; in test [6], 92 µM; in test [7] it was over 200 µM. For the same compound, the Ki in [10] is over 50 µM. For the same compound, the figures for the Reduction in test [4] and in [8] were 64% and 53%, respectively. The Lw/Bw in test [9] came out at 54.
